ChEMBL document CHEMBL1932986, “Synthesis and in vitro antimycobacterial activity of compounds derived from (R)- and (S)-2-amino-1-butanol - The crucial role of the configuration” (Eur J Med Chem, 2012)
In brackets after ≈: the same amount, converted by molar mass. Activity calls are given as the source filed them. The rule behind the calls is not given here.

How the values were obtained:
Penicillium chrysogenum [1] = assay: Antifungal activity against Penicillium chrysogenum CECT 2802 at 2 mg/ml after 72 hrs by agar diffusion test; assay type: functional, organism-based
Procedure, shortened: (§1)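 Agar diffusion: yeasts grown on yeast peptone dextrose agar and fungi on potato dextrose agar. Wells are filled with […] of compound solution in DMSO at various concentrations, and the clear-zone diameter is measured. Bracketed values give the lowest concentration (mg/ml) that produces a zone >11 mm. A first screen is run at 50 mg/ml.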

Saccharomyces cerevisiae [2] = assay: Antifungal activity against Saccharomyces cerevisiae ATCC 9763 at 2 mg/ml after 72 hrs by agar diffusion test; assay type: functional, organism-based; procedure, shortened: as §1
Candida tropicalis [3] = assay: Antifungal activity against Candida tropicalis ATCC 20336 at 2 mg/ml after 72 hrs by agar diffusion test; assay type: functional, organism-based; procedure, shortened: as §1
Escherichia coli [4] = assay: Antibacterial activity against Escherichia coli ATCC 8739 at 2 mg/ml after 24 hrs by agar diffusion test; assay type: functional, organism-based
Procedure, shortened: (§2)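 Agar diffusion: wells in agar filled with […] DMSO solution of compound at various concentrations; diameter of clear zone around application point measured. Bacteria grown 24 h at 37 °C on nutrient agar. Compounds first screened at 50 mg/ml; those active then tested at lower concentrations. Bracketed value = lowest concentration (mg/ml) giving zone >11 mm, reported only if activity retained at ≤1.25 mg/ml.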

Micrococcus luteus [5] = assay: Antibacterial activity against Micrococcus luteus ATCC 9631 at 2 mg/ml after 24 hrs by agar diffusion test; assay type: functional, organism-based; procedure, shortened: as §2
Micrococcus luteus [6] = assay: Antibacterial activity against Sarcina lutea ATCC 9341 at 2 mg/ml after 24 hrs by agar diffusion test; assay type: functional, organism-based; procedure, shortened: as §2
Staphylococcus aureus [7] = assay: Antibacterial activity against Staphylococcus aureus NRRL B 313 at 2 mg/ml after 24 hrs by agar diffusion test; assay type: functional, organism-based
Procedure, shortened: (§3)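 Agar diffusion: bacteria grown 24 h at 37 °C on nutrient agar. Wells in the agar are filled with […] of compound solution in DMSO at various concentrations. The diameter of the clear zone around the application point is measured. Bracketed values give the lowest concentration (mg/ml) that produces a zone >11 mm. A first screen is run at 50 mg/ml.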

Acinetobacter johnsonii [8] = assay: Antibacterial activity against Acinetobacter johnsonii ATCC 17909 at 2 mg/ml after 24 hrs by agar diffusion test; assay type: functional; procedure, shortened: as §2
Bacillus cereus [9] = assay: Antibacterial activity against Bacillus cereus ATCC 11778 at 2 mg/ml after 24 hrs by agar diffusion test; assay type: functional, organism-based; procedure, shortened: as §2
Bacillus mycoides [10] = assay: Antibacterial activity against Bacillus mycoides DSMZ 274 at 2 mg/ml after 24 hrs by agar diffusion test; assay type: functional, organism-based; procedure, shortened: as §2
Priestia megaterium [11] = assay: Antibacterial activity against Bacillus megaterium NRRL 1353895 at 2 mg/ml after 24 hrs by agar diffusion test; assay type: functional, organism-based; procedure, shortened: as §2
Bacillus [12] = assay: Antibacterial activity against Bacillus idosus B 241 at 2 mg/ml after 24 hrs by agar diffusion test; assay type: functional, organism-based; procedure, shortened: as §2
Bacillus subtilis [13] = assay: Antibacterial activity against Bacillus subtilis ATCC 6633 at 2 mg/ml after 24 hrs by agar diffusion test; assay type: functional, organism-based; procedure, shortened: as §2
Bacillus subtilis [14] = assay: Antibacterial activity against Bacillus subtilis ATCC 6633 assessed as concentration required to produce >11 mm of zone of inhibition after 24 hrs by agar diffusion test; assay type: functional; procedure, shortened: as §2
Bacillus [15] = assay: Antibacterial activity against Bacillus idosus B 241 assessed as concentration required to produce >11 mm of zone of inhibition after 24 hrs by agar diffusion test; assay type: functional; procedure, shortened: as §2
Priestia megaterium [16] = assay: Antibacterial activity against Bacillus megaterium NRRL 1353895 assessed as concentration required to produce >11 mm of zone of inhibition after 24 hrs by agar diffusion test; assay type: functional; procedure, shortened: as §2
Bacillus mycoides [17] = assay: Antibacterial activity against Bacillus mycoides DSMZ 274 assessed as concentration required to produce >11 mm of zone of inhibition after 24 hrs by agar diffusion test; assay type: functional; procedure, shortened: as §2
Bacillus cereus [18] = assay: Antibacterial activity against Bacillus cereus ATCC 11778 assessed as concentration required to produce >11 mm of zone of inhibition after 24 hrs by agar diffusion test; assay type: functional; procedure, shortened: as §2
Acinetobacter johnsonii [19] = assay: Antibacterial activity against Acinetobacter johnsonii ATCC 17909 assessed as concentration required to produce >11 mm of zone of inhibition after 24 hrs by agar diffusion test; assay type: functional; procedure, shortened: as §2
[20] = tested on: Mycobacterium tuberculosis; assay: Antimycobacterial activity against Mycobacterium tuberculosis H37Rv after 45 days; assay type: functional
Procedure, shortened: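 Canetti proportion method. Compound in DMSO is added to Löwenstein–Jensen egg medium before coagulation (30 min, 85 °C), tested at three levels plus a lower one where needed. Tubes are inoculated with H37Rv at 10⁵ cells/ml and incubated 45 days at 37 °C. Colony counts versus drug-free control give percentage inhibition.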

Staphylococcus aureus [21] = assay: Antibacterial activity against Staphylococcus aureus NRRL B 313 assessed as concentration required to produce >11 mm of zone of inhibition after 24 hrs by agar diffusion test; assay type: functional; procedure, shortened: as §3
Micrococcus luteus [22] = assay: Antibacterial activity against Sarcina lutea ATCC 9341 assessed as concentration required to produce >11 mm of zone of inhibition after 24 hrs by agar diffusion test; assay type: functional; procedure, shortened: as §2
Micrococcus luteus [23] = assay: Antibacterial activity against Micrococcus luteus ATCC 9631 assessed as concentration required to produce >11 mm of zone of inhibition after 24 hrs by agar diffusion test; assay type: functional; procedure, shortened: as §2
Escherichia coli [24] = assay: Antibacterial activity against Escherichia coli ATCC 8739 assessed as concentration required to produce >11 mm of zone of inhibition after 24 hrs by agar diffusion test; assay type: functional; procedure, shortened: as §2
Candida tropicalis [25] = assay: Antifungal activity against Candida tropicalis ATCC 20336 assessed as concentration required to produce >11 mm of zone of inhibition after 72 hrs by agar diffusion test; assay type: functional; procedure, shortened: as §1
Saccharomyces cerevisiae [26] = assay: Antifungal activity against Saccharomyces cerevisiae ATCC 9763 assessed as concentration required to produce >11 mm of zone of inhibition after 72 hrs by agar diffusion test; assay type: functional; procedure, shortened: as §1
Penicillium chrysogenum [27] = assay: Antifungal activity against Penicillium chrysogenum CECT 2802 assessed as concentration required to produce >11 mm of zone of inhibition after 72 hrs by agar diffusion test; assay type: functional; procedure, shortened: as §1
Bacillus subtilis [28] = assay: Antibacterial activity against Bacillus subtilis ATCC 6633 at 50 mg/ml after 24 hrs by agar diffusion test; assay type: functional; settings: ATCC 6633, 24 h, read-out: DIZ; procedure, shortened: as §2
Bacillus [29] = assay: Antibacterial activity against Bacillus idosus B 241 at 50 mg/ml after 24 hrs by agar diffusion test; assay type: functional; settings: B 241, 24 h, read-out: DIZ; procedure, shortened: as §2
Priestia megaterium [30] = assay: Antibacterial activity against Bacillus megaterium NRRL 1353895 at 50 mg/ml after 24 hrs by agar diffusion test; assay type: functional; settings: NRRL 1353895, 24 h, read-out: DIZ; procedure, shortened: as §2
Bacillus mycoides [31] = assay: Antibacterial activity against Bacillus mycoides DSMZ 274 at 50 mg/ml after 24 hrs by agar diffusion test; assay type: functional; settings: DSMZ 274, 24 h, read-out: DIZ; procedure, shortened: as §2
Bacillus cereus [32] = assay: Antibacterial activity against Bacillus cereus ATCC 11778 at 50 mg/ml after 24 hrs by agar diffusion test; assay type: functional; settings: ATCC 11778, 24 h, read-out: DIZ; procedure, shortened: as §2
Acinetobacter johnsonii [33] = assay: Antibacterial activity against Acinetobacter johnsonii ATCC 17909 at 50 mg/ml after 24 hrs by agar diffusion test; assay type: functional; settings: ATCC 17909, 24 h, read-out: DIZ; procedure, shortened: as §2
Staphylococcus aureus [34] = assay: Antibacterial activity against Staphylococcus aureus NRRL B 313 at 50 mg/ml after 24 hrs by agar diffusion test; assay type: functional; settings: NRRL B 313, 24 h, read-out: DIZ; procedure, shortened: as §3
Micrococcus luteus [35] = assay: Antibacterial activity against Sarcina lutea ATCC 9341 at 50 mg/ml after 24 hrs by agar diffusion test; assay type: functional; settings: ATCC 9341, 24 h, read-out: DIZ; procedure, shortened: as §3
Micrococcus luteus [36] = assay: Antibacterial activity against Micrococcus luteus ATCC 9631 at 50 mg/ml after 24 hrs by agar diffusion test; assay type: functional; settings: ATCC 9631, 24 h, read-out: DIZ; procedure, shortened: as §2
Escherichia coli [37] = assay: Antibacterial activity against Escherichia coli ATCC 8739 at 50 mg/ml after 24 hrs by agar diffusion test; assay type: functional; settings: ATCC 8739, 24 h, read-out: DIZ; procedure, shortened: as §2
Candida tropicalis [38] = assay: Antifungal activity against Candida tropicalis ATCC 20336 at 50 mg/ml after 72 hrs by agar diffusion test; assay type: functional; settings: ATCC 20336, 72 h, read-out: DIZ; procedure, shortened: as §1
Saccharomyces cerevisiae [39] = assay: Antifungal activity against Saccharomyces cerevisiae ATCC 9763 at 50 mg/ml after 72 hrs by agar diffusion test; assay type: functional; settings: ATCC 9763, 72 h, read-out: DIZ; procedure, shortened: as §1
Penicillium chrysogenum [40] = assay: Antifungal activity against Penicillium chrysogenum CECT 2802 at 50 mg/ml after 72 hrs by agar diffusion test; assay type: functional; settings: CECT 2802, 72 h, read-out: DIZ; procedure, shortened: as §1

CC[C@H](COC(C)=O)N1C(=O)C=CC1=O
diameter of the inhibition zone (DIZ) (Penicillium chrysogenum [1]): inactive
diameter of the inhibition zone (DIZ) (Saccharomyces cerevisiae [2]): inactive
diameter of the inhibition zone (DIZ) (Candida tropicalis [3]): inactive
diameter of the inhibition zone (DIZ) (Escherichia coli [4]): inactive
diameter of the inhibition zone (DIZ) (Micrococcus luteus [5]): inactive
diameter of the inhibition zone (DIZ) (Micrococcus luteus [6]): inactive
diameter of the inhibition zone (DIZ) (Staphylococcus aureus [7]): inactive
diameter of the inhibition zone (DIZ) (Acinetobacter johnsonii [8]): inactive
diameter of the inhibition zone (DIZ) (Bacillus cereus [9]): inactive
diameter of the inhibition zone (DIZ) (Bacillus mycoides [10]): inactive
diameter of the inhibition zone (DIZ) (Priestia megaterium [11]): inactive
diameter of the inhibition zone (DIZ) (Bacillus [12]): inactive
diameter of the inhibition zone (DIZ) (Bacillus subtilis [13]): inactive
Activity (Bacillus subtilis [14]): 0.06 mg/mL
Activity (Bacillus [15]): 0.06 mg/mL
Activity (Priestia megaterium [16]): 0.06 mg/mL
Activity (Bacillus mycoides [17]): 0.06 mg/mL
Activity (Bacillus cereus [18]): 0.0125 mg/mL
Activity (Acinetobacter johnsonii [19]): 0.06 mg/mL
MIC [20]: 23.7 µM (≈ 5 µg/mL)
Activity (Staphylococcus aureus [21]): 0.06 mg/mL
Activity (Micrococcus luteus [22]): 0.06 mg/mL
Activity (Micrococcus luteus [23]): 0.3 mg/mL
Activity (Escherichia coli [24]): 1.25 mg/mL
Activity (Candida tropicalis [25]): 0.006 mg/mL
Activity (Saccharomyces cerevisiae [26]): 0.006 mg/mL
Activity (Penicillium chrysogenum [27]): 0.0125 mg/mL
zone of inhibition at 50000 µg/mL (Bacillus subtilis [28]): 40 mm
zone of inhibition at 50000 µg/mL (Bacillus [29]): 35 mm
zone of inhibition at 50000 µg/mL (Priestia megaterium [30]): 40 mm
zone of inhibition at 50000 µg/mL (Bacillus mycoides [31]): 38 mm
zone of inhibition at 50000 µg/mL (Bacillus cereus [32]): 40 mm
zone of inhibition at 50000 µg/mL (Acinetobacter johnsonii [33]): 39 mm
zone of inhibition at 50000 µg/mL (Staphylococcus aureus [34]): > 40 mm
zone of inhibition at 50000 µg/mL (Micrococcus luteus [35]): 38 mm
zone of inhibition at 50000 µg/mL (Micrococcus luteus [36]): 38 mm
zone of inhibition at 50000 µg/mL (Escherichia coli [37]): 29 mm
zone of inhibition at 50000 µg/mL (Candida tropicalis [38]): > 40 mm
zone of inhibition at 50000 µg/mL (Saccharomyces cerevisiae [39]): > 40 mm
zone of inhibition at 50000 µg/mL (Penicillium chrysogenum [40]): > 40 mm
